In ChEMBL document CHEMBL1154198, “Chemical genetics of Plasmodium falciparum” (Nature, 2010):

Key:
Plasmodium falciparum [1] = assay: ST_JUDE: Cytotoxicity against Plasmodium falciparum 3D7; type: functional, organism-based
How it was run: (§1)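 Asexual P. falciparum grown in human erythrocytes, exposed to compounds for 72 h, and growth read as the DNA quantity in treated versus control cultures. Dose-response run at 12 concentrations from 10 μM to 5 nM.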

Plasmodium falciparum [2] = assay: ST_JUDE: Cytotoxicity against Plasmodium falciparum Dd2; type: functional, organism-based
[3] = ST_JUDE: Cytotoxicity using luciferase to measure ATP as an indicator of the viability of human foreskin fibroblast cells (BJ); type: toxicity, cell-based
Toxoplasma gondii = assay: ST_JUDE: Growth inhibition of to Toxoplasma gondii, in human U-2OS cells, as measured by luciferase.; type: functional, organism-based; settings: RH, U2OS
How it was run: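 T. gondii parasites engineered to express luciferase; drug sensitivity read by luminescence.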

Plasmodium falciparum [4] = assay: ST_JUDE: Plasmodium falciparum K1 EC50 (uM) as measured by SYBR green dye; type: functional, organism-based
Plasmodium falciparum [5] = assay: ST_JUDE: Cytotoxicity against Plasmodium falciparum SB-A6; type: functional, organism-based
Plasmodium falciparum [6] = assay: ST_JUDE: Cytotoxicity against Plasmodium falciparum D10 transfected with yeast DHOD; type: functional, organism-based
[7] = ST_JUDE: Cytotoxicity using luciferase to measure ATP as an indicator of the viability of human epithelial embryonic kidney cells (HEK293); type: toxicity, cell-based
Leishmania major = assay: ST_JUDE: Cytotoxicity using Alamar Blue to measure viability of Leishmania major; type: functional, organism-based
How it was run: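 L. major promastigotes; drug susceptibility read with Alamar Blue.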

Trypanosoma brucei = assay: ST_JUDE: Cytotoxicity using luciferase to measure ATP as an indicator of the viability of Trypanosoma brucei; type: functional, organism-based
[8] = ST_JUDE: Cytotoxicity using luciferase to measure ATP as an indicator of the viability of human epithelial hepatocellular carcinoma cells (HepG2); type: toxicity, cell-based
Plasmodium falciparum [9] = assay: ST_JUDE: Cytotoxicity against Plasmodium falciparum K1; type: functional, organism-based; how it was run: as §1
Plasmodium falciparum [10] = assay: ST_JUDE: Cytotoxicity against Plasmodium falciparum W2; type: functional, organism-based
[11] = ST_JUDE: Cytotoxicity using luciferase to measure ATP as an indicator of the viability of human Burkitt''s lymphoma lymphoblast cells (Raji); type: toxicity, cell-based
Plasmodium falciparum [12] = assay: ST_JUDE: Cytotoxicity against Plasmodium falciparum V1/S; type: functional, organism-based
Plasmodium falciparum [13] = assay: ST_JUDE: Plasmodium falciparum 3D7 EC50 (uM) as measured by SYBR green dye; type: functional, organism-based

| SMILES | EC50 (Plasmodium falciparum [1]) | EC50 (Plasmodium falciparum [2]) | EC50 [3] | EC50 (Toxoplasma gondii) | EC50 (Plasmodium falciparum [4]) | EC50 (Plasmodium falciparum [5]) | EC50 (Plasmodium falciparum [6]) | EC50 [7] | EC50 (Leishmania major) | EC50 (Trypanosoma brucei) | EC50 [8] | EC50 (Plasmodium falciparum [9]) | EC50 (Plasmodium falciparum [10]) | EC50 [11] | EC50 (Plasmodium falciparum [12]) | EC50 (Plasmodium falciparum [13]) |
| --- | --- | --- | --- | --- | --- | --- | --- | --- | --- | --- | --- | --- | --- | --- | --- | --- |
| COCCO/C(O)=C1\C(C)=NC2=C(C(=O)CC(c3ccc(OC)c(OC)c3)C2)C1c1ccc(F)cc1 (stereo not drawn) | 740 nM | 526 nM | > 42400 nM | > 23200 nM | 94.6 nM | 2670 nM | 2990 nM | > 42400 nM | > 18200 nM | 17400 nM | > 42400 nM | 518 nM | 470 nM | > 42400 nM | 1620 nM | 253 nM |
| Oc1ccc(C2NCc3ccccc3-n3cccc32)cc1Cl (stereo not drawn) | 1490 nM | 1380 nM | > 46000 nM | > 25200 nM | 357 nM | 2350 nM | 1770 nM | > 46000 nM | > 19700 nM | > 44100 nM | > 46000 nM | 395 nM | 1090 nM | > 46000 nM | 360 nM | 1250 nM |
| C[N+](C)(C)c1nc(N2CCOCC2)nc(N(c2ccccc2)c2ccccc2)n1 | 396 nM | 1300 nM | > 42800 nM | > 23500 nM | 1830 nM | 626 nM | 880 nM | > 42800 nM | > 18300 nM | 5590 nM | > 42800 nM | 1510 nM | 5820 nM | 10600 nM | 1840 nM | 529 nM |
| CCCN(C(=O)C(=O)Nc1ccc2nc3n(c(=O)c2c1)CCCCC3)c1ccc(OCC)cc1 | 490 nM | 700 nM | > 47300 nM | > 25900 nM | 289 nM | 346 nM | 220 nM | > 47300 nM | > 20200 nM | > 45300 nM | > 47300 nM | 326 nM | 334 nM | > 47300 nM | 215 nM | 673 nM |
| COc1ccc(NC(=O)C2c3ccccc3C(=O)N(C3CCCC3)C2c2cccs2)cc1 (stereo not drawn) | 1230 nM | 1110 nM | > 40700 nM | > 22300 nM | 1220 nM | 1970 nM | 1410 nM | > 40700 nM | > 17400 nM | 6530 nM | > 40700 nM | 1170 nM | > 10500 nM | > 40700 nM | 1020 nM | 979 nM |
| COc1ccccc1Cn1ccnc1SCC(=O)Nc1cc(C(F)(F)F)ccc1Cl | 190 nM | 246 nM | > 39100 nM | > 21400 nM | 170 nM | > 10000 nM | > 10000 nM | > 39100 nM | > 16700 nM | 12100 nM | > 39100 nM | 252 nM | 2670 nM | > 39100 nM | 288 nM | 119 nM |
| COC(=O)C1=CNC=C(C(=O)OC)C1c1ccc(Cl)c(Cl)c1 | 772 nM | 780 nM | > 45800 nM | > 25100 nM | 1670 nM | > 11800 nM | > 11800 nM | > 45800 nM | > 19600 nM | 17100 nM | > 45800 nM | 1360 nM | 900 nM | > 45800 nM | 1780 nM | 843 nM |
| Cc1ccc(NC(=O)C2c3ccccc3C(=O)N(CC(C)C)C2c2cccs2)c(Cl)c1 (stereo not drawn) | > 11300 nM | 981 nM | > 44100 nM | > 24100 nM | 747 nM | 741 nM | 628 nM | > 44100 nM | > 18900 nM | 8030 nM | > 44100 nM | > 11300 nM | 849 nM | > 44100 nM | 1180 nM | 463 nM |
| CCCCN(CCCC)CC(O)COc1ccccc1C(=O)Nc1ccccc1 (stereo not drawn) | 108 nM | 69.2 nM | > 53200 nM | > 29200 nM | 42.4 nM | 144 nM | 163 nM | > 53200 nM | > 22800 nM | 21300 nM | > 53200 nM | 39.3 nM | 202 nM | > 53200 nM | 54.5 nM | 59 nM |
| CCOc1ccccc1N1CCN(Cc2cc(Br)cc(OC)c2O)CC1 | 1510 nM | 1170 nM | > 36800 nM | > 20100 nM | 1110 nM | 1140 nM | 2420 nM | > 36800 nM | > 15700 nM | > 35300 nM | > 36800 nM | 478 nM | 2930 nM | > 36800 nM | 643 nM | 1210 nM |
| Cc1ccc(C2(c3ccc(C)cc3)CC2C(=O)Nc2ccc([N+](=O)[O-])cc2O)cc1 (stereo not drawn) | 1010 nM | 2090 nM | 11000 nM | > 21100 nM | 582 nM | 1830 nM | 1600 nM | 11400 nM | > 16500 nM | 4780 nM | 10700 nM | 741 nM | 1830 nM | 10600 nM | 1260 nM | 658 nM |
| CCc1nc2nc(C)cc(Nc3ccc(I)cc3)n2n1 | 347 nM | 456 nM | > 39500 nM | > 21600 nM | 368 nM | > 10100 nM | > 10100 nM | > 39500 nM | > 16900 nM | > 37800 nM | > 39500 nM | 641 nM | 595 nM | > 39500 nM | 1160 nM | 285 nM |
| CCCCOc1ccc(N(C(C)=O)C2=C(N3CCCCC3)C(=O)c3ccccc3C2=O)cc1 | 167 nM | 382 nM | > 28500 nM | > 15600 nM | 489 nM | 104 nM | 62 nM | > 28500 nM | > 12200 nM | 4910 nM | 13700 nM | 147 nM | 483 nM | 6970 nM | 120 nM | 722 nM |
